According to ChEMBL document CHEMBL4251567 (Eur J Med Chem, 2018):

Key:
U-937 [1] = experiment: Cytotoxicity against human U937 cells assessed as decrease in cell viability after 44 hrs by MTT assay; format: functional, cell-based; settings: Homo sapiens, U-937, 44 h
U-937 [2] = experiment: Cytotoxicity against human U937 cells assessed as cell viability at 5 x 10^-3 M after 44 hrs by MTT assay relative to control; format: functional; settings: U-937, 44 h, read-out: Activity
U-937 [3] = experiment: Cytotoxicity against human U937 cells assessed as cell viability at 2.5 x 10^-3 M after 44 hrs by MTT assay relative to control; format: functional; settings: U-937, 44 h, read-out: Activity
U-937 [4] = experiment: Cytotoxicity against human U937 cells assessed as cell viability at 1.25 x 10^-3 M after 44 hrs by MTT assay relative to control; format: functional; settings: U-937, 44 h, read-out: Activity
U-937 [5] = experiment: Cytotoxicity against human U937 cells assessed as cell viability at 5 x 10^-4 M after 44 hrs by MTT assay relative to control; format: functional; settings: U-937, 44 h, read-out: Activity
U-937 [6] = experiment: Cytotoxicity against human U937 cells assessed as cell viability at 200 uM after 44 hrs by MTT assay relative to control; format: functional; settings: U-937, 44 h, read-out: Activity
U-937 [7] = experiment: Cytotoxicity against human U937 cells assessed as cell viability at 200 uM after 44 hrs in presence of tubastatin by MTT assay relative to control; format: functional; settings: U-937, 44 h, read-out: Activity
U-937 [8] = experiment: Cytotoxicity against human U937 cells assessed as cell viability at 4 x 10^-3 M after 44 hrs by MTT assay relative to control; format: functional; settings: U-937, 44 h, read-out: Activity
U-937 [9] = experiment: Cytotoxicity against human U937 cells assessed as cell viability at 3 x 10^-3 M after 44 hrs by MTT assay relative to control; format: functional; settings: U-937, 44 h, read-out: Activity
U-937 [10] = experiment: Cytotoxicity against human U937 cells assessed as cell viability at 1 x 10^-3 M after 44 hrs by MTT assay relative to control; format: functional; settings: U-937, 44 h, read-out: Activity
U-937 [11] = experiment: Cytotoxicity against human U937 cells assessed as cell viability at 2.5 x 10^-4 M after 44 hrs by MTT assay relative to control; format: functional; settings: U-937, 44 h, read-out: Activity
U-937 [12] = experiment: Cytotoxicity against human U937 cells assessed as cell viability at 80 uM after 44 hrs by MTT assay relative to control; format: functional; settings: U-937, 44 h, read-out: Activity
U-937 [13] = experiment: Cytotoxicity against human U937 cells assessed as cell viability at 80 uM after 44 hrs in presence of PCI-34051 by MTT assay relative to control; format: functional; settings: U-937, 44 h, read-out: Activity
[14] = target: Histone deacetylase 1 (Homo sapiens) (UniProt Q13547); experiment: Inhibition of HDAC1 in human HeLa-S3 cell lysates assessed as remaining activity at 8 x 10^-5 M preincubated for 15 mins followed by HDAC-Glo substrate addition measured after 30 to 40 mins by […] relative to control
Sequence of Histone deacetylase 1 (Homo sapiens) (Q13547 whole entry): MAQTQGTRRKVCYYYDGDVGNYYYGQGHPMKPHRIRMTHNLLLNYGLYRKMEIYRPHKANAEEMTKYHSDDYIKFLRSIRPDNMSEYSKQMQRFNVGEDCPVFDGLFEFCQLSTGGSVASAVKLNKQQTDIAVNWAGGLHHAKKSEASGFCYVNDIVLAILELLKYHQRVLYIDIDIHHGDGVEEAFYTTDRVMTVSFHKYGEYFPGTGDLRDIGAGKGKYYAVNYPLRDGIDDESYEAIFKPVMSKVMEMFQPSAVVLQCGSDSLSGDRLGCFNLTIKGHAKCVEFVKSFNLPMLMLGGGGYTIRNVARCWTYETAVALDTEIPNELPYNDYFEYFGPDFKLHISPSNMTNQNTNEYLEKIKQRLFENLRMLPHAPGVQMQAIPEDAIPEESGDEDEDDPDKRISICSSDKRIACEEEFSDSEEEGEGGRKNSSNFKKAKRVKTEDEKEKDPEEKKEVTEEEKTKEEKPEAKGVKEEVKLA

[15] = target: Histone deacetylase 1 (Homo sapiens) (UniProt Q13547); experiment: Inhibition of HDAC1 in human HeLa-S3 cell lysates assessed as remaining activity at 4 x 10^-5 M preincubated for 15 mins followed by HDAC-Glo substrate addition measured after 30 to 40 mins by […] relative to control
Summary of the method: (§1)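 HDAC1 was captured from HeLa-S3 lysate (100 μg/mL) onto wells precoated with anti-HDAC1 antibody (10 μg/mL, carbonate buffer pH 9.4) and milk-blocked, 1 h at 4 °C, then washed. Inhibitor in DMSO was added in HDAC-Glo buffer for 15 min at room temperature. HDAC-Glo reagent was added and luminescence read after 30-40 min. Concentrations are final. No-antibody background subtracted; % of DMSO control.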

[16] = target: Histone deacetylase 1 (Homo sapiens) (UniProt Q13547); experiment: Inhibition of HDAC1 in human HeLa-S3 cell lysates assessed as remaining activity at 2 x 10^-5 M preincubated for 15 mins followed by HDAC-Glo substrate addition measured after 30 to 40 mins by […] relative to control; summary of the method: as §1
[17] = target: Histone deacetylase 1 (Homo sapiens) (UniProt Q13547); experiment: Inhibition of HDAC1 in human HeLa-S3 cell lysates assessed as remaining activity at 1 x 10^-5 M preincubated for 15 mins followed by HDAC-Glo substrate addition measured after 30 to 40 mins by fluorimetric method relative to control; summary of the method: as §1
[18] = target: Histone deacetylase 2 (Homo sapiens) (UniProt Q92769); experiment: Inhibition of HDAC2 in human HeLa-S3 cell lysates assessed as remaining activity at 8 x 10^-5 M preincubated for 15 mins followed by HDAC-Glo substrate addition measured after 30 to 40 mins by […] relative to control
Sequence of Histone deacetylase 2 (Homo sapiens) (Q92769 whole entry, canonical isoform): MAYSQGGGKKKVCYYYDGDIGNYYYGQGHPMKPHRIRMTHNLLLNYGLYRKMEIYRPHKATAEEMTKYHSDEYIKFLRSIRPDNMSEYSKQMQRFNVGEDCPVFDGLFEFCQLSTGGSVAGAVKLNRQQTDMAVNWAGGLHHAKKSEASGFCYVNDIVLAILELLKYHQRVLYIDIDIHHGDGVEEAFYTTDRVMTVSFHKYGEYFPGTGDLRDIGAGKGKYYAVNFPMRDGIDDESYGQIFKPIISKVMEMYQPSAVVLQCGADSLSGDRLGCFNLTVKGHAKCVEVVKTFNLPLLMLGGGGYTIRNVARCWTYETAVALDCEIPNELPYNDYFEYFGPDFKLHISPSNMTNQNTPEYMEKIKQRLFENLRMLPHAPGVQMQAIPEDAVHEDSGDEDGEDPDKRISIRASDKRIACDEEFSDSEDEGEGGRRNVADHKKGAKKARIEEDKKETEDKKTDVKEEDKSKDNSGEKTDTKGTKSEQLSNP
Summary of the method: (§2)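 Same antibody-capture format as the other class I isoforms. HeLa-S3 lysate added at 100 μg/mL for HDAC1 and HDAC2, 1 h at 4 °C, then washed. Inhibitor in DMSO preincubated 15 min at RT; HDAC-Glo reagent added and luminescence read after 30-40 min. Concentrations are final. Signal corrected against a well without antibody; activity expressed as % of DMSO control.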

[19] = target: Histone deacetylase 2 (Homo sapiens) (UniProt Q92769); experiment: Inhibition of HDAC2 in human HeLa-S3 cell lysates assessed as remaining activity at 4 x 10^-5 M preincubated for 15 mins followed by HDAC-Glo substrate addition measured after 30 to 40 mins by […] relative to control; summary of the method: as §2
[20] = target: Histone deacetylase 2 (Homo sapiens) (UniProt Q92769); experiment: Inhibition of HDAC2 in human HeLa-S3 cell lysates assessed as remaining activity at 2 x 10^-5 M preincubated for 15 mins followed by HDAC-Glo substrate addition measured after 30 to 40 mins by fluorimetric method relative to control; summary of the method: as §2
[21] = target: Histone deacetylase 3 (Homo sapiens) (UniProt O15379); experiment: Inhibition of HDAC3 in human HeLa-S3 cell lysates assessed as remaining activity at 8 x 10^-5 M preincubated for 15 mins followed by HDAC-Glo substrate addition measured after 30 to 40 mins by […] relative to control
Sequence of Histone deacetylase 3 (Homo sapiens) (O15379 whole entry): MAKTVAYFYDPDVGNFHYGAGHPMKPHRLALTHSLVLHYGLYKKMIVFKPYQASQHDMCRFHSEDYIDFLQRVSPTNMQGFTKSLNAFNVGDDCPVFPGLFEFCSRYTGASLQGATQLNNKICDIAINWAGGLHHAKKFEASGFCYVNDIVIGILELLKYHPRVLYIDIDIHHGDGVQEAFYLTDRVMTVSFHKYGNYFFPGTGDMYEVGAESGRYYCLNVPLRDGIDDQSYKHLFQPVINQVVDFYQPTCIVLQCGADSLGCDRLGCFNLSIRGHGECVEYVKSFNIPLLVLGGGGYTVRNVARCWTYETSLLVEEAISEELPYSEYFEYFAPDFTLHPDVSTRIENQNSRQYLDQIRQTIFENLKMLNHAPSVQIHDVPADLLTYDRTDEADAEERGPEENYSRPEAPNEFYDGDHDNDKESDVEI
Summary of the method: (§3)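 Antibody-capture (ELISA-type) assay: HDAC antibody coated in carbonate/bicarbonate buffer pH 9.4, wells blocked with 5% milk in TBST. HeLa-S3 lysate added at 1 mg/mL for HDAC3, 1 h at 4 °C, then washed. Inhibitor in DMSO preincubated 15 min at RT in HDAC-Glo buffer. HDAC-Glo reagent added, luminescence read after 30-40 min. Concentrations are final. Background = no-antibody well; activity given as % of DMSO control.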

[22] = target: Histone deacetylase 3 (Homo sapiens) (UniProt O15379); experiment: Inhibition of HDAC3 in human HeLa-S3 cell lysates assessed as remaining activity at 4 x 10^-5 M preincubated for 15 mins followed by HDAC-Glo substrate addition measured after 30 to 40 mins by […] relative to control; summary of the method: as §3
[23] = target: Histone deacetylase 3 (Homo sapiens) (UniProt O15379); experiment: Inhibition of HDAC3 in human HeLa-S3 cell lysates assessed as remaining activity at 2 x 10^-5 M preincubated for 15 mins followed by HDAC-Glo substrate addition measured after 30 to 40 mins by […] relative to control; summary of the method: as §3
[24] = target: Histone deacetylase 3 (Homo sapiens) (UniProt O15379); experiment: Inhibition of HDAC3 in human HeLa-S3 cell lysates assessed as remaining activity at 1 x 10^-5 M preincubated for 15 mins followed by HDAC-Glo substrate addition measured after 30 to 40 mins by […] relative to control; summary of the method: as §3
[25] = target: Histone deacetylase 1 (Homo sapiens) (UniProt Q13547); experiment: Inhibition of HDAC1 in human HeLa-S3 cell lysates assessed as remaining activity at 5 x 10^-6 M preincubated for 15 mins followed by HDAC-Glo substrate addition measured after 30 to 40 mins by […] relative to control; summary of the method: as §1
[26] = target: Histone deacetylase 2 (Homo sapiens) (UniProt Q92769); experiment: Inhibition of HDAC2 in human HeLa-S3 cell lysates assessed as remaining activity at 5 x 10^-6 M preincubated for 15 mins followed by HDAC-Glo substrate addition measured after 30 to 40 mins by […] relative to control; summary of the method: as §2
[27] = target: Histone deacetylase 3 (Homo sapiens) (UniProt O15379); experiment: Inhibition of HDAC3 in human HeLa-S3 cell lysates assessed as remaining activity at 5 x 10^-6 M preincubated for 15 mins followed by HDAC-Glo substrate addition measured after 30 to 40 mins by […] relative to control; summary of the method: as §3
[28] = target: T1, Protein deacetylase HDAC6 (Homo sapiens) (UniProt Q9UBN7); experiment: Inhibition of HDAC6 in human HeLa-S3 cell lysates assessed as remaining activity at 1.25 x 10^-8 M preincubated for 15 mins followed by HDAC-Glo substrate addition measured after 30 to 40 mins by […] relative to control
T1 sequence (whole entry): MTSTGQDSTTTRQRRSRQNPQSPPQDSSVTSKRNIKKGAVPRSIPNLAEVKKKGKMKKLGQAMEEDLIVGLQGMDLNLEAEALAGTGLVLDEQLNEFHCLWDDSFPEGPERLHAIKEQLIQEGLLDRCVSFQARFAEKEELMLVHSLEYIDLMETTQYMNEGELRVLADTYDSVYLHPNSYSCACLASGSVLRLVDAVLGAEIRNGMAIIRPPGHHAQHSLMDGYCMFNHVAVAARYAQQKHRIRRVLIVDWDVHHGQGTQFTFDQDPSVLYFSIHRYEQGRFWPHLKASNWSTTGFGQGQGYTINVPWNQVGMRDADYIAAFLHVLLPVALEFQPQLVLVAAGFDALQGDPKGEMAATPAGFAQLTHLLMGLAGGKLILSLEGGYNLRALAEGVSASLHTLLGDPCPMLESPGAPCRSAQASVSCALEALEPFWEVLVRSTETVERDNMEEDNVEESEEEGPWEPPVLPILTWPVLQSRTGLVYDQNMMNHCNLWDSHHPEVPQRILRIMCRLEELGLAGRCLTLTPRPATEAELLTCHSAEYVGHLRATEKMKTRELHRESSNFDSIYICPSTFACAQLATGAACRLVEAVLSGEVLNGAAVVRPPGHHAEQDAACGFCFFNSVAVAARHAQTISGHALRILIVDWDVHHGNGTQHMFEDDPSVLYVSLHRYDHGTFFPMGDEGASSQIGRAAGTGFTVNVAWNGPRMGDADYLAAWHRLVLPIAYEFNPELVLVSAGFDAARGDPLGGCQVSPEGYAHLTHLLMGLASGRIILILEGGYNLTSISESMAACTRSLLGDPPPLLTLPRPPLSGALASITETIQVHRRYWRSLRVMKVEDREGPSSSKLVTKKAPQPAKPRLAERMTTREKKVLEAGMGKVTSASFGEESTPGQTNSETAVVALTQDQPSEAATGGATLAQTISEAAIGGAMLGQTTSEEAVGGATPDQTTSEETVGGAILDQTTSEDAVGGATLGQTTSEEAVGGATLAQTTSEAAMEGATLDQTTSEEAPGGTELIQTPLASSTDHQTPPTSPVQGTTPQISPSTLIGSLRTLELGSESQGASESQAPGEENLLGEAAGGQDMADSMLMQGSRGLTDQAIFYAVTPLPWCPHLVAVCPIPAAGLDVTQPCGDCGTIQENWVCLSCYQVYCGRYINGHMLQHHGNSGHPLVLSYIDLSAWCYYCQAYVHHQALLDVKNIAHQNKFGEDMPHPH
Summary of the method: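 HDAC6 captured on an anti-HDAC6 antibody-coated plate (2 μg/mL, pH 9.4 carbonate buffer, milk-blocked). HeLa-S3 lysate loaded at 1 mg/mL, 1 h at 4 °C, then washed. 15 min RT preincubation with inhibitor in DMSO; HDAC-Glo reagent added, luminescence read at 30-40 min. Concentrations are final. Background = no-antibody well; values are % activity versus DMSO control.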

COc1ccc(Cn2ccc3ccc(C(=O)NO)cc32)cc1
EC50 (U-937 [1]): 210 µM
viability at 5000 µM (U-937 [2]): 9%
viability at 2500 µM (U-937 [3]): 50%
viability at 1250 µM (U-937 [4]): 71%
viability at 500 µM (U-937 [5]): 85%
viability at 200 µM (U-937 [6]): 62%
viability at 200 µM (U-937 [7]): 13%

CN1CCc2c(c3ccccc3n2Cc2ccc(C(=O)NO)cc2)C1 [TUBASTATIN A]
EC50 (U-937 [1]): 83 µM
viability at 4000 µM (U-937 [8]): 17%
viability at 3000 µM (U-937 [9]): 19%
viability at 1000 µM (U-937 [10]): 38%
viability at 500 µM (U-937 [5]): 68%
viability at 250 µM (U-937 [11]): 82%
viability at 80 µM (U-937 [12]): 44%
viability at 80 µM (U-937 [13]): 13%

O=C(CC[C@@H](CCCC(=O)Nc1ccccc1)Cc1ccccc1)NO
Activity [14]: 24%
Activity [15]: 38%
Activity [16]: 53%
Activity [17]: 72%
Activity [18]: 29%
Activity [19]: 43%
Activity [20]: 71%
Activity [21]: 25%
Activity [22]: 39%
Activity [23]: 54%
Activity [24]: 77%
Activity [25]: 88%
Activity [26]: 96%
Activity [27]: 89%
Activity [28]: 67%
